Legend:
HCT-15 = assay: Cytotoxicity against human HCT-15 cells assessed as cell growth inhibition; type: functional, cell-based
How it was run: (§1)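 Compounds were dissolved in sterile DMSO as 10 mg ml−1 stocks and tested for in vitro growth inhibition of human cancer cell lines. Doxorubicin was the standard drug and DMSO (0.01%) the vehicle control. IC50 values are reported as means.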

CAL-27 [1] = assay: Cytotoxicity against human CAL-27 cells assessed as cell growth inhibition; type: functional, cell-based; how it was run: as §1
SCC-9 [2] = assay: Cytotoxicity against human SCC-9 cells assessed as cell growth inhibition; type: functional, cell-based; how it was run: as §1
A549 = assay: Cytotoxicity against human A549 cells assessed as cell growth inhibition; type: functional, cell-based
How it was run: (§2)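 Compounds were dissolved in sterile DMSO as 10 mg ml−1 stocks and tested in vitro for cytotoxicity in a cell-line panel, with DMSO (0.01%) as vehicle control and doxorubicin as standard. Mean IC50 values were reported, and the normal lung epithelial cells were tested up to 100 μM.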

MCF7 = assay: Cytotoxicity against human MCF7 cells assessed as cell growth inhibition; type: functional, cell-based; how it was run: as §1
[3] = Cytotoxicity against human BEAS-2B cells assessed as cell growth inhibition; type: toxicity, cell-based; how it was run: as §2
CAL-27 [4] = assay: Cell cycle arrest in human CAL-27 cells assessed as accumulation at G0/G1 phase at 31.5 uM incubated for 24 hrs by flow cytometry (reference value: 77.6 %); type: functional
CAL-27 [5] = assay: Cell cycle arrest in human CAL-27 cells assessed as accumulation at G0/G1 phase at 63 uM incubated for 24 hrs by flow cytometry (reference value: 77.6 %); type: functional
CAL-27 [6] = assay: Cell cycle arrest in human CAL-27 cells assessed as accumulation at S phase at 31.5 uM incubated for 24 hrs by flow cytometry (reference value: 3.6 %); type: functional
CAL-27 [7] = assay: Cell cycle arrest in human CAL-27 cells assessed as accumulation at S phase at 63 uM incubated for 24 hrs by flow cytometry (reference value: 3.6 %); type: functional
CAL-27 [8] = assay: Cell cycle arrest in human CAL-27 cells assessed as accumulation at G2/M phase at 31.5 uM incubated for 24 hrs by flow cytometry (reference value: 11.9 %); type: functional
CAL-27 [9] = assay: Cell cycle arrest in human CAL-27 cells assessed as accumulation at G2/M phase at 63 uM incubated for 24 hrs by flow cytometry (reference value: 11.9 %); type: functional
SCC-9 [10] = assay: Cell cycle arrest in human SCC-9 cells assessed as accumulation at G0/G1 phase at 46 uM incubated for 24 hrs by flow cytometry (reference value: 70.8 %); type: functional
SCC-9 [11] = assay: Cell cycle arrest in human SCC-9 cells assessed as accumulation at G0/G1 phase at 92 uM incubated for 24 hrs by flow cytometry (reference value: 70.8 %); type: functional
SCC-9 [12] = assay: Cell cycle arrest in human SCC-9 cells assessed as accumulation at S phase at 46 uM incubated for 24 hrs by flow cytometry (reference value: 14.4 %); type: functional
SCC-9 [13] = assay: Cell cycle arrest in human SCC-9 cells assessed as accumulation at S phase at 92 uM incubated for 24 hrs by flow cytometry (reference value: 14.4 %); type: functional
SCC-9 [14] = assay: Cell cycle arrest in human SCC-9 cells assessed as accumulation at G2/M phase at 46 uM incubated for 24 hrs by flow cytometry (reference value: 14.2 %); type: functional
SCC-9 [15] = assay: Cell cycle arrest in human SCC-9 cells assessed as accumulation at G2/M phase at 92 uM incubated for 24 hrs by flow cytometry (reference value: 14.2 %); type: functional
CAL-27 [16] = assay: Induction of apoptosis in human CAL-27 cells assessed as live cells at 31.5 uM incubated for 24 hrs by Annexin V-FITC/PI staining based flow cytometric analysis (reference value: 99.8 %); type: functional
How it was run: (§3)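 CAL27 cells were treated with vehicle, doxorubicin or test compounds at 10–63 μM, and apoptosis was assessed by annexin V–FITC/PI staining with flow cytometry. Cells were scored as live, early apoptotic, late apoptotic or necrotic. The vehicle was DMSO (0.01%).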

CAL-27 [17] = assay: Induction of apoptosis in human CAL-27 cells assessed as early apoptotic cells at 31.5 uM incubated for 24 hrs by Annexin V-FITC/PI staining based flow cytometric analysis (reference value: 0.1 %); type: functional; how it was run: as §3
CAL-27 [18] = assay: Induction of apoptosis in human CAL-27 cells assessed as late apoptotic cells at 31.5 uM incubated for 24 hrs by Annexin V-FITC/PI staining based flow cytometric analysis (reference value: 0.1 %); type: functional; how it was run: as §3
CAL-27 [19] = assay: Induction of apoptosis in human CAL-27 cells assessed as necrotic cells at 31.5 uM incubated for 24 hrs by Annexin V-FITC/PI staining based flow cytometric analysis (reference value: 0.0 %); type: functional
CAL-27 [20] = assay: Induction of apoptosis in human CAL-27 cells assessed as live cells at 63 uM incubated for 24 hrs by Annexin V-FITC/PI staining based flow cytometric analysis (reference value: 99.8 %); type: functional; how it was run: as §3
CAL-27 [21] = assay: Induction of apoptosis in human CAL-27 cells assessed as early apoptotic cells at 63 uM incubated for 24 hrs by Annexin V-FITC/PI staining based flow cytometric analysis (reference value: 0.1 %); type: functional; how it was run: as §3
CAL-27 [22] = assay: Induction of apoptosis in human CAL-27 cells assessed as late apoptotic cells at 63 uM incubated for 24 hrs by Annexin V-FITC/PI staining based flow cytometric analysis (reference value: 0.1 %); type: functional; how it was run: as §3
CAL-27 [23] = assay: Induction of apoptosis in human CAL-27 cells assessed as necrotic cells at 63 uM incubated for 24 hrs by Annexin V-FITC/PI staining based flow cytometric analysis (reference value: 0.0 %); type: functional
SCC-9 [24] = assay: Induction of apoptosis in human SCC-9 cells assessed as live cells at 46 uM incubated for 24 hrs by Annexin V-FITC/PI staining based flow cytometric analysis (reference value: 95.7 %); type: functional
SCC-9 [25] = assay: Induction of apoptosis in human SCC-9 cells assessed as early apoptotic cells at 46 uM incubated for 24 hrs by Annexin V-FITC/PI staining based flow cytometric analysis (reference value: 2.8 %); type: functional
SCC-9 [26] = assay: Induction of apoptosis in human SCC-9 cells assessed as late apoptotic cells at 46 uM incubated for 24 hrs by Annexin V-FITC/PI staining based flow cytometric analysis (reference value: 1.4 %); type: functional
SCC-9 [27] = assay: Induction of apoptosis in human SCC-9 cells assessed as necrotic cells at 46 uM incubated for 24 hrs by Annexin V-FITC/PI staining based flow cytometric analysis (reference value: 0.1 %); type: functional
SCC-9 [28] = assay: Induction of apoptosis in human SCC-9 cells assessed as live cells at 92 uM incubated for 24 hrs by Annexin V-FITC/PI staining based flow cytometric analysis (reference value: 95.7 %); type: functional
SCC-9 [29] = assay: Induction of apoptosis in human SCC-9 cells assessed as early apoptotic cells at 92 uM incubated for 24 hrs by Annexin V-FITC/PI staining based flow cytometric analysis (reference value: 2.8 %); type: functional
SCC-9 [30] = assay: Induction of apoptosis in human SCC-9 cells assessed as late apoptotic cells at 92 uM incubated for 24 hrs by Annexin V-FITC/PI staining based flow cytometric analysis (reference value: 1.4 %); type: functional
SCC-9 [31] = assay: Induction of apoptosis in human SCC-9 cells assessed as necrotic cells at 92 uM incubated for 24 hrs by Annexin V-FITC/PI staining based flow cytometric analysis (reference value: 0.1 %); type: functional

## COc1c(O)c(CN2CCN(CC(=O)Nc3nc4ccc(C)cc4s3)CC2)c2c(c1O)C1O[C@H](CO)[C@@H](O)[C@H](O)C1OC2=O (some centres undefined)
HCT-15
  IC50: > 100 µM
CAL-27 [1]
  IC50: 63.7 µM
SCC-9 [2]
  IC50: 91.9 µM
A549
  IC50: 90.6 µM
MCF7
  IC50: 74.5 µM
[3]
  IC50: > 100 µM
CAL-27 [4]
  Activity: 85.4%
CAL-27 [5]
  Activity: 82.1%
CAL-27 [6]
  Activity: 3.7%
CAL-27 [7]
  Activity: 3.2%
CAL-27 [8]
  Activity: 11.5%
CAL-27 [9]
  Activity: 15.3%
SCC-9 [10]
  Activity: 76.9%
SCC-9 [11]
  Activity: 85.7%
SCC-9 [12]
  Activity: 11.3%
SCC-9 [13]
  Activity: 4.9%
SCC-9 [14]
  Activity: 11.7%
SCC-9 [15]
  Activity: 9.4%
CAL-27 [16]
  Activity: 89%
CAL-27 [17]
  Activity: 8.3%
CAL-27 [18]
  Activity: 2.6%
CAL-27 [19]
  Activity: 0.4%
CAL-27 [20]
  Activity: 81.1%
CAL-27 [21]
  Activity: 11.7%
CAL-27 [22]
  Activity: 4.2%
CAL-27 [23]
  Activity: 3%
SCC-9 [24]
  Activity: 38.2%
SCC-9 [25]
  Activity: 9.4%
SCC-9 [26]
  Activity: 14.7%
SCC-9 [27]
  Activity: 37.6%
SCC-9 [28]
  Activity: 53.5%
SCC-9 [29]
  Activity: 7.5%
SCC-9 [30]
  Activity: 12%
SCC-9 [31]
  Activity: 27%

Source: ChEMBL document CHEMBL5108039, “Piperazine tethered bergenin heterocyclic hybrids: design, synthesis, anticancer activity, and molecular docking studies” (RSC Med Chem, 2022)
